Assay results published in ChEMBL document CHEMBL3396961, “Novel pyrazole-5-carboxamide and pyrazole-pyrimidine derivatives: synthesis and anticancer activity” (Eur J Med Chem, 2015).
pIC50: −log10 of the molar value.

Molecular target: Telomerase reverse transcriptase (Homo sapiens, UniProt O14746)
Assay: Inhibition of telomerase in human MGC803 cells after 24 hrs by TRAP-PCR-ELISA
Format: cell-based, MGC-803
Conditions: not given

Telomerase reverse transcriptase, sequence (O14746 whole entry): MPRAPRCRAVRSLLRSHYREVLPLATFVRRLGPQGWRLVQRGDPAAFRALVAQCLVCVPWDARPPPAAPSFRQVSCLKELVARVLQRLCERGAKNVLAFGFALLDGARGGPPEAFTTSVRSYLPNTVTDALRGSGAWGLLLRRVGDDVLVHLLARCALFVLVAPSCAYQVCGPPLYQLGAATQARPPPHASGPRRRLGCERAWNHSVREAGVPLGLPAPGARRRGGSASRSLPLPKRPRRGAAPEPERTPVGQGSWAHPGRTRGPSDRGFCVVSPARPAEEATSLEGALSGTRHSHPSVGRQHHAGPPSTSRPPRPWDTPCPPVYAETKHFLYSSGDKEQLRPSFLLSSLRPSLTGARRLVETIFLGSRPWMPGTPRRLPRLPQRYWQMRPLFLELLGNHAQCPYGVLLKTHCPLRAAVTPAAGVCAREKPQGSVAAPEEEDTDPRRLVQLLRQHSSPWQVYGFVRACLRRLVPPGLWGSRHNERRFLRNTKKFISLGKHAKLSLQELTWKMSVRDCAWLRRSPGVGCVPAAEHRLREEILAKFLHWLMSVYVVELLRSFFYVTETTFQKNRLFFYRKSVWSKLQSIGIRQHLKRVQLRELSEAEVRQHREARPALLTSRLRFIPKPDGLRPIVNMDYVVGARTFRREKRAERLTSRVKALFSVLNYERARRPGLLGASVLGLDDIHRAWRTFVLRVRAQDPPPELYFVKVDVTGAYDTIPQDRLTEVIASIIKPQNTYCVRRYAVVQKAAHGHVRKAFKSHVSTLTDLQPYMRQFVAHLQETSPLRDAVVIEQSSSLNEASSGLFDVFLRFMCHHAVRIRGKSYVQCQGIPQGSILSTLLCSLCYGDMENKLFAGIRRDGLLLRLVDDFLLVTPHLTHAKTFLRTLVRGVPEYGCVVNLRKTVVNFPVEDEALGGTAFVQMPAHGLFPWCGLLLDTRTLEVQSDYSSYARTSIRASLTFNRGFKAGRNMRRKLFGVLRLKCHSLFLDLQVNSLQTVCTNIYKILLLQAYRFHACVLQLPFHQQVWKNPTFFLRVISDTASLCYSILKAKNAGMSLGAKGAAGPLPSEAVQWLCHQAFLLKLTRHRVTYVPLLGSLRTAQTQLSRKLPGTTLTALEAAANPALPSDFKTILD

First: CCCc1nn(C)c2c(=O)[nH]c(/C=C/c3cc(OC)c(OC)c(OC)c3)nc12
Second: CCCc1nn(C)c(C(N)=O)c1NC(=O)/C=C/c1cc(OC)c(OC)c(OC)c1
The pIC50 of the first is 0.74 log units lower: 4.72 for the first, 5.46 for the second.

First: CCCc1nn(C)c(C(N)=O)c1NC(=O)/C=C/c1ccccc1
Second: CCCc1nn(C)c(C(N)=O)c1NC(=O)/C=C/c1ccco1
The pIC50 of the first is 0.29 log units lower: 5.70 for the first, 5.99 for the second. The second is the more potent here.

`CCCc1nn(C)c(C(N)=O)c1NC(=O)c1cc(OC)c(OC)cc1OC` and `CCCc1nn(C)c(C(N)=O)c1NC(=O)c1cc(OC)c(OC)c(OC)c1` are within 0.2 log units of each other in pIC50: 4.91 for the first, 5.10 for the second.

With `CCCc1nn(C)c2c(=O)[nH]c(/C=C/c3ccco3)nc12` the pIC50 was 4.82.

Test system: MGC-803
Assay: Cell cycle arrest in human MGC803 cells assessed as accumulation at G2 phase at 3 uM after 48 hrs by propidium iodide staining-based flow cytometry (reference value: 6.7%)
Format: functional
Conditions: not given

`CCCc1nn(C)c(C(N)=O)c1NC(=O)/C=C/c1ccco1` showed an Activity of 2.46%.

Test system: Bcap37
Assay: Cytotoxicity against human Bcap37 cells after 48 hrs by MTT assay
Format: functional, cell-based
Conditions: Bcap37, 48 h
In short: (§1)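 Cells were grown to log phase in RPMI 1640 with 10% FBS and seeded at 3×10^4 cells/mL. After 24 h preincubation (37 °C, 5% CO2) they were exposed 48 h to preset concentrations, 6 wells each; vehicle 0.1% DMSO, 5-fluorouracil as reference. MTT (2.5 mg/mL in PBS) for 4 h, formazan dissolved in DMSO, A570 read. IC50 taken at 50% survival; mean ± SD of three experiments in triplicate.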

`CCCc1nn(C)c2c(=O)[nH]c(/C=C/c3cc(OC)c(OC)c(OC)c3)nc12` and `CCCc1nn(C)c(C(N)=O)c1NC(=O)/C=C/c1cc(OC)c(OC)c(OC)c1` are within 0.2 log units of each other in pIC50: 4.43 for the first, 4.25 for the second.

Going from `CCCc1nn(C)c(C(N)=O)c1NC(=O)/C=C/c1ccccc1` to `CCCc1nn(C)c(C(N)=O)c1NC(=O)/C=C/c1ccco1`, the pIC50 rises from 4.33 to 4.98 (0.65 log units). The second is the more potent here.

`CCCc1nn(C)c(C(N)=O)c1NC(=O)c1cc(OC)c(OC)cc1OC` and `CCCc1nn(C)c(C(N)=O)c1NC(=O)c1cc(OC)c(OC)c(OC)c1` are within 0.2 log units of each other in pIC50: 4.47 for the first, 4.39 for the second.

First: O=c1[nH]cc(F)c(=O)[nH]1 [FLUOROURACIL]
Second: CCCc1nn(C)c2c(=O)[nH]c(/C=C/c3ccco3)nc12
The pIC50 of the first is 0.75 log units higher: 5.29 for the first, 4.54 for the second.

For `CCCc1nn(C)c2c(=O)[nH]c(/C=C/c3ccccc3)nc12`, the pIC50 was 4.34.

Test system: MGC-803
Assay: Cell cycle arrest in human MGC803 cells assessed as accumulation at G1 phase at 3 uM after 48 hrs by propidium iodide staining-based flow cytometry (reference value: 62.91%)
Format: functional
Conditions: not given

`CCCc1nn(C)c(C(N)=O)c1NC(=O)/C=C/c1ccco1` gave an Activity of 59.82%.

Test system: MGC-803
Assay: Cell cycle arrest in human MGC803 cells assessed as accumulation at S phase at 3 uM after 48 hrs by propidium iodide staining-based flow cytometry (reference value: 30.38%)
Format: functional
Conditions: not given

Compound `CCCc1nn(C)c(C(N)=O)c1NC(=O)/C=C/c1ccco1` has an Activity of 42.2%.

Test system: not listed separately
Assay: Cytotoxicity against human SGC7901 cells after 48 hrs by MTT assay
Format: functional, cell-based
Conditions: SGC-7901, 48 h
In short: as §1

First: CCCc1nn(C)c2c(=O)[nH]c(/C=C/c3cc(OC)c(OC)c(OC)c3)nc12
Second: CCCc1nn(C)c(C(N)=O)c1NC(=O)/C=C/c1cc(OC)c(OC)c(OC)c1
The pIC50 of the first is 0.30 log units lower: 4.59 for the first, 4.89 for the second. The second is the more potent here.

`CCCc1nn(C)c(C(N)=O)c1NC(=O)/C=C/c1ccccc1` and `CCCc1nn(C)c(C(N)=O)c1NC(=O)/C=C/c1ccco1` are within 0.2 log units of each other in pIC50: 5.09 for the first, 5.08 for the second.

Going from `CCCc1nn(C)c(C(N)=O)c1NC(=O)c1cc(OC)c(OC)cc1OC` to `CCCc1nn(C)c(C(N)=O)c1NC(=O)c1cc(OC)c(OC)c(OC)c1`, the pIC50 rises from 4.46 to 4.87 (0.41 log units). The second is the more potent here.

`O=c1[nH]cc(F)c(=O)[nH]1` [FLUOROURACIL] and `CCCc1nn(C)c2c(=O)[nH]c(/C=C/c3ccco3)nc12` are within 0.2 log units of each other in pIC50: 5.18 for the first, 4.99 for the second.

With `CCCc1nn(C)c2c(=O)[nH]c(/C=C/c3ccccc3)nc12` the pIC50 was 4.76.

Test system: MGC-803
Assay: Cytotoxicity against human MGC803 cells after 48 hrs by MTT assay
Format: functional, cell-based
Conditions: MGC-803, 48 h
In short: as §1

Compared with `CCCc1nn(C)c2c(=O)[nH]c(/C=C/c3cc(OC)c(OC)c(OC)c3)nc12`, `CCCc1nn(C)c(C(N)=O)c1NC(=O)/C=C/c1cc(OC)c(OC)c(OC)c1` is 0.89 log units higher in pIC50: 4.48 for the first, 5.37 for the second.

`CCCc1nn(C)c(C(N)=O)c1NC(=O)/C=C/c1ccccc1` and `CCCc1nn(C)c(C(N)=O)c1NC(=O)/C=C/c1ccco1` are within 0.2 log units of each other in pIC50: 5.46 for the first, 5.52 for the second.

First: CCCc1nn(C)c(C(N)=O)c1NC(=O)c1cc(OC)c(OC)cc1OC
Second: CCCc1nn(C)c(C(N)=O)c1NC(=O)c1cc(OC)c(OC)c(OC)c1
The pIC50 of the first is 0.81 log units lower: 4.53 for the first, 5.34 for the second.

First: CCCc1nn(C)c2c(=O)[nH]c(/C=C/c3ccccc3)nc12
Second: CCCc1nn(C)c2c(=O)[nH]c(/C=C/c3ccco3)nc12
The pIC50 of the first is 0.50 log units lower: 4.65 for the first, 5.15 for the second. The second is the more potent here.
